Only some compounds are listed: those with a hit (about 2.1% of all), similar ones and a draw of the others.
IMP-1 inh-1: IMP-1 metallo-beta-lactamase inhibitors, primary screen, biochemical, epi-absorbance readout, Pseudomonas aeruginosa enzyme | inhibition, % at 5.6 µM | purified IMP-1, nitrocefin hydrolysis, epi-absorbance fluorescence | 290,000 tested, 0.45% active | AID 1556, 2009 | metallo-beta-lactamase IMP-1 (Pseudomonas aeruginosa);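 active means inhibition above the mean plus 3 SD of all compounds in the same screening run, cut at about 4.5% in these data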;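 further: 0% = IMP-1 with DMSO and 100% = DMSO wells lacking enzyme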
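system = purified recombinant IMP-1 beta-lactamase | amount = 0.2 nM IMP-1, as dispensed | medium = HEPES buffer pH 7.1 with ZnSO4 and Brij 35 | times = 25 °C, 15 min preincubation, 25 min reaction | detection = plate fluorescence quenching by hydrolysis product, ex 480/em 530 nm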
VIM-2 inhibitor: VIM-2 metallo-beta-lactamase inhibitors, primary screen, biochemical, epi-absorbance readout, Pseudomonas aeruginosa enzyme. AID 1527, 2009. 290,000 tested, 0.89% active. inhibition, % at 5.6 µM. purified VIM-2, nitrocefin hydrolysis, epi-absorbance fluorescence;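 active means inhibition above the mean of all tested compounds plus 3 SD, cutoff set per screening run, cut at about 7.5% in these data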;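 further: red hydrolysis product quenches plate fluorescence so inhibitors raise well fluorescence; 0% = enzyme with DMSO and 100% = DMSO without enzyme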
CRFBP-R2 block: antagonists of CRF-BP/CRF-R2 complex, primary screen, cell-based, HEK293, calcium dye fluorescence, uHTS | 350,000 tested, 0.59% active | CRF-induced calcium fluorescence | AID 588475, 2011 | inhibition, % at 11.8 µM;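 active means inhibition of the ligand-induced calcium signal above about 50% at the single tested concentration, limit read from the data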
CRFR2-BP ag: agonists of CRF-BP/CRF-R2 complex, primary screen, cell-based, HEK293, calcium dye fluorescence, uHTS; CRF-binding protein / CRF receptor 2 complex (human); calcium dye fluorescence (FLIPR); percent of saturating CRF peptide response; activation, % at 13.2 µM; 350,000 tested, 0.46% active;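 active means activation of at least 50%, plus an integration ratio under a set limit after plate pattern correction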;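 further: plate controls were neutral control wells without compound for no effect and CRF at EC100 for full effect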
zfTRPN1 agonist: zebrafish TRPN1 channel agonists, primary screen, cell-based, HEK293, calcium fluorescence | HEK293 zebrafish TRPN1-YFP, Fluo-8 calcium fluorescence; 100% = response to 87 µM carbachol | activation, % at 3 µM | 220,000 tested, 0.18% active;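 active means activation above its plate's cutoff, the mean activation of test wells on that plate plus 3 SD, cut at about 19% in these data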;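 further: 0% = DMSO alone and 100% = 87 µM carbachol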
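Assay system: Zebrafish TRPN1-YFP in HEK293 cells | Incubation: Dye loading 1 h at 37 °C, then 30 min room temperature | Measured by: Kinetic Fluo-8 fluorescence, ex 470-495, em 515-575 nm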
TRPML3 agonist: human TRPML3 channel agonists, primary screen, cell-based, HEK293 TRPML3-YFP, Fluo-8 calcium fluorescence, 3 µM; 100% = the carbachol control signal; activation, % at 3 µM; 220,000 tested, 0.29% active; AID 1448, 2008;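 active means activation above its plate's cutoff, the mean activation of the plate's test wells plus 3 SD, cut at about 12% in these data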;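 further: 0% = DMSO only wells and 100% = carbachol wells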
Target sequence (Q8TDD5 whole entry, looked up): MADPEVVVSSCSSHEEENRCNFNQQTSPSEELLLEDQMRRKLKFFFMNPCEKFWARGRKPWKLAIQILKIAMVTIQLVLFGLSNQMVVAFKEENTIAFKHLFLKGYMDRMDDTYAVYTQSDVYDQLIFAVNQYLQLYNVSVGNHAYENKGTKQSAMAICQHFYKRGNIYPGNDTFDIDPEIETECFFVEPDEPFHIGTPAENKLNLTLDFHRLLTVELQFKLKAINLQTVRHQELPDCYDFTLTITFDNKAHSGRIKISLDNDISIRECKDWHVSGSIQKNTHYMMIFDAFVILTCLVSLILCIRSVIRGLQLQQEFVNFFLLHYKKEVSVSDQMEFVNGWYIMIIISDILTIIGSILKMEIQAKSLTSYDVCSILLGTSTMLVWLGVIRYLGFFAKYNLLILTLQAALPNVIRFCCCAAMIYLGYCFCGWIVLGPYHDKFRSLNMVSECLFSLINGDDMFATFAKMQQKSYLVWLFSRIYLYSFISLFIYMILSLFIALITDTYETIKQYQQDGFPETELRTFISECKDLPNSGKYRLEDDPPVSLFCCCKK
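Test system: HEK293 cells stably carrying human TRPML3-YFP; Doses: single dose, 3 µM final nominal compound, 0.3% DMSO final; Schedule: dye loading 1 h 37 °C then 30 min ambient, 125 s read; Technique: Fluo-8 calcium fluorescence; Benchmarks: high control carbachol 87 µM, low control DMSO.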
IMP-1 inh-2: IMP-1 metallo-beta-lactamase inhibitors, confirmation, selectivity assay for selective VIM-2 inhibitor project, biochemical, epi-absorbance readout, triplicate; shares compounds with VIM-2 inhibitor; purified IMP-1, nitrocefin hydrolysis, epi-absorbance fluorescence; inhibition, % at 5.6 µM; 1,300 tested, under 10 active; call rule not given here;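 further: 0% = enzyme with vehicle and 100% = vehicle without enzyme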
VIM-2 FRET inh: VIM-2 inhibitors in FRET format, confirmation, artefact control for selective VIM-2 inhibitor project, biochemical, epi-absorbance artifact exclusion; purified VIM-2, CCF2 FRET substrate hydrolysis; shares compounds with VIM-2 inhibitor; inhibition, % at 5.6 µM; 1,300 tested, 23% active;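 active means inhibition above the mean of all tested compounds plus 3 SD, cut at about 19% in these data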;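 further: 0% = VIM-2 plus DMSO and 100% = no enzyme wells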
TEM-1 inh: TEM-1 serine beta-lactamase inhibitors, counter-screen for VIM-2 inhibitor project, biochemical, epi-absorbance, HTS; shares compounds with VIM-2 inhibitor; Purified TEM-1, nitrocefin hydrolysis, epi-absorbance fluorescence; inhibition, % at 5.6 µM; 1,300 tested, 3% active; AID 1866, 2009;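 active means inhibition above that campaign's mean inhibition plus 3 SD, cut at about 0.46% in these data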;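 further: 0% = TEM-1 with DMSO and 100% = TEM-1 with 100 µM potassium clavulanate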
Target sequence (P62593 whole entry, looked up): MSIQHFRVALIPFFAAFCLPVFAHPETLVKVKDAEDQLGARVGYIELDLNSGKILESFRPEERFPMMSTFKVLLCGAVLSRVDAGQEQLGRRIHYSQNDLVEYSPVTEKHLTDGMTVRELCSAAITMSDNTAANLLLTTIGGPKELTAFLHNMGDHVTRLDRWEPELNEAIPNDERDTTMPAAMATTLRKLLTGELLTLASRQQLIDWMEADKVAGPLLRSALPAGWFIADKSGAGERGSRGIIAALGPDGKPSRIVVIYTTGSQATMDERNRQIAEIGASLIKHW
VIM-2 confirm 2: VIM-2 metallo-beta-lactamase inhibitors, confirmation, biochemical, epi-absorbance, hits shared with IMP-1 screen; AID 2187, 2009; purified VIM-2, nitrocefin hydrolysis; inhibition, % at 5.6 µM; shares compounds with VIM-2 inhibitor; 1,300 tested, 96% active;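 active means inhibition of the VIM-2 beta-lactamase enzyme above about 11% from the earlier first-round screen, limit read from the data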;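 further: 0% = VIM-2 with DMSO and 100% = buffer wells without enzyme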
* marks the source's active call; other numbers are inactive results; nt = not tested or not shown.

SMILES | IMP-1 inh-1 | VIM-2 inhibitor | CRFBP-R2 block | CRFR2-BP ag | zfTRPN1 agonist | TRPML3 agonist | IMP-1 inh-2 | VIM-2 FRET inh | TEM-1 inh | VIM-2 confirm 2
CSc1ncccc1C(=O)Nc1ccc(OC(F)(F)F)cc1 | 0 | 2 | 17 | 1 | 0 | 1 | nt | nt | nt | nt
CCCCc1n[nH]c(=S)n1Cc1ccc(Cl)cc1 | -3 | 15* | -1 | -1 | -2 | -1 | -3 | 25* | -6 | 18*
COc1cnc(-c2ccccn2)nc1Oc1ccc(Cl)c2ccccc12 | -4 | 39* | 7 | -2 | 0 | 1 | -4 | -30 | -6 | 76*
Cc1ccc(Nc2cc(C)c3c(O)cccc3n2)cc1C | 0 | 3 | -50 | 25 | 3 | 0 | nt | nt | nt | nt
Cc1ccc(Cn2ncc3c(NN)ncnc32)cc1 | -2 | 41* | -11 | 3 | nt | nt | -4 | -10 | -5 | 58*
COc1ccc(-c2cc(C(F)(F)F)n3nc(C(=O)NCCCn4ccnc4)cc3n2)cc1 | -3 | 29* | 8 | -3 | 0 | 0 | -2 | -13 | -6 | 48*
CC(=O)Nc1cccc(NC(=O)c2cc(-c3cccnc3)nc3ccc(Cl)cc23)c1 | -1 | 0 | -14 | -1 | 4 | 1 | nt | nt | nt | nt
Cc1oc2c(C)c3oc(=O)c(CCC(=O)NCCCn4ccnc4)c(C)c3cc2c1C | 1 | 24* | 12 | -2 | nt | nt | -2 | -10 | -8 | 30*
COCCOC(=O)c1cc(C(=O)c2cc(Cl)ccc2O)coc1=N | -3 | -2 | 23 | -1 | 1 | 0 | nt | nt | nt | nt
COc1ccc(OC)c(C2/C(=C(/O)c3ccccc3)C(=O)C(=O)N2Cc2ccco2)c1 (stereo not drawn) | -1 | 66* | 13 | 1 | 1 | 0 | -3 | 77* | -6 | 70*
Nc1nc(/C=C/c2ccc(F)cc2)nc(-c2ccccc2O)n1 | 1 | 1 | -18 | 0 | 0 | 1 | nt | nt | nt | nt
Cc1nc(N2CCOCC2)c2oc3ccccc3c2n1 | -1 | 19* | -8 | -2 | 0 | 0 | -3 | -4 | -4 | 34*
CCOC(=O)c1c(-c2ccccc2)oc2ccc(OCC(O)CNCCN(C)C)cc12 (stereo not drawn) | 1 | 25* | -1 | 2 | nt | nt | -3 | 20* | -6 | 38*
Cc1nnc2ccc(-c3cccc(NC(=O)c4ccco4)c3)nn12 | -1 | 15* | -2 | 0 | 0 | 0 | -2 | 1 | -8 | 25*
CN1CCN(C2CCCCC2NS(=O)(=O)c2ccc(Cl)cc2)CC1 (stereo not drawn) | -5 | -1 | -2 | -1 | nt | nt | nt | nt | nt | nt
O=c1c(Cc2ccc(F)cc2)c(O)ccn1CCc1ccccn1 | -5 | -1 | 3 | -1 | 0 | 0 | nt | nt | nt | nt
Cn1c(C(=O)NCCN2CCCCCC2)cc2c(=O)n(C)c3ccccc3c21 | -1 | 19* | -10 | -1 | 1 | 1 | 0 | 7 | -7 | 29*
O=C(Nc1ccccc1)C(CCCCN1C(=O)c2ccccc2C1=O)N1C(=O)c2ccccc2C1=O (stereo not drawn) | nt | nt | 8 | 3 | nt | nt | nt | nt | nt | nt
Cc1cc(-c2ccc(/C=N/n3cnnc3)o2)ccc1Cl | -2 | 14* | 0 | 0 | 0 | 0 | -2 | -9 | -2 | 37*
COc1cccc(/C=N/Nc2nn3cnnc3c3ccccc23)c1O | -3 | 0 | -1 | -2 | 2 | 1 | nt | nt | nt | nt
CN(C)C=Nc1nonc1-c1ccccc1 | -2 | -4 | -7 | -4 | 1 | 0 | nt | nt | nt | nt
COc1cccc(OC)c1CNC(=O)C1CCC(=O)N(CC2CCCCC2)C1 (stereo not drawn) | -2 | -1 | -13 | 0 | nt | nt | nt | nt | nt | nt
CCOc1ccccc1OCCCC(=O)N(CC)CC(=O)Nc1ccc(NC(C)=O)cc1 | nt | nt | 3 | -2 | nt | nt | nt | nt | nt | nt
CCOC(=O)c1c(C)n(C)c2ccc(OCC(O)CN3CCN(C)CC3)cc12 (stereo not drawn) | 3 | 69* | 13 | 0 | 0 | -1 | -3 | 4 | -6 | 75*
CCOC(=O)c1c(-c2ccccc2)oc2ccc(OCC)cc12 | -1 | -2 | -15 | 4 | 1 | 0 | nt | nt | nt | nt
SMILES | IMP-1 inh-1 | VIM-2 inhibitor | CRFBP-R2 block | CRFR2-BP ag | zfTRPN1 agonist | TRPML3 agonist | IMP-1 inh-2 | VIM-2 FRET inh | TEM-1 inh | VIM-2 confirm 2
CC(Sc1nc(N)cc(=O)[nH]1)C(=O)NNC(=O)c1cccc(Cl)c1 (stereo not drawn) | nt | nt | 4 | 0 | nt | nt | nt | nt | nt | nt
CCC(=O)N1N=C(c2ccc(NS(=O)(=O)c3ccccc3)cc2)CC1c1ccco1 (stereo not drawn) | nt | nt | -9 | 1 | nt | nt | nt | nt | nt | nt
Cc1c(C)c2c(OCC(=O)Nc3cccnc3)cc3c(c2oc1=O)CCC(C)(C)O3 | -3 | 42* | 7 | -1 | nt | nt | -3 | 0 | -5 | 52*
CN(CCCNC(=O)c1cc2c(Cl)nc3ccccc3c2s1)Cc1ccccc1 | 1 | 22* | -32 | -1 | 4 | 2 | -2 | 2 | -7 | 31*
COc1cccc(/C=N/N2C(=O)CSC2=S)c1O | 1 | -3 | 12 | 0 | 0 | 1 | nt | nt | nt | nt
O=S(=O)(NC1CCCCC1)c1ccc(N2CCOCC2)nc1 | -2 | -3 | 2 | -1 | 5 | 0 | nt | nt | nt | nt
Cc1ccc(CNC(=O)CCS(=O)(=O)c2ccc(Br)cc2)cc1 | -2 | -2 | -9 | 0 | -1 | -1 | nt | nt | nt | nt
CC(=O)NS(=O)(=O)c1ccc(NC(=S)NC(=O)C2CCC2)cc1 | -2 | -2 | 11 | 0 | nt | nt | nt | nt | nt | nt
Cc1c(N=C2N=C(NC(=O)NC(C)(C)C)c3ccccc32)c(=O)n(-c2ccccc2)n1C | -1 | -4 | 23 | -2 | 0 | 0 | nt | nt | nt | nt
Cc1ccc2oc(=O)c3cc(C(=O)NCCCN4CCN(C)CC4)sc3c2c1 | -2 | 13* | -6 | 0 | nt | nt | -2 | 0 | -9 | 20*

Bioassay records as filed in PubChem.
